Activity and GI50 data for three compounds are collected here from ChEMBL document CHEMBL1136298, “Synthesis of novel C2 and C2-C8 linked pyrrolo[2,1-c][1,4]benzodiazepine-naphthalimide hybrids as DNA-binding agents” (2003).

One experiment relates to MCF7. As to the kind of experiment: In vitro anticancer activity against breast MCF-7 cell line. The experiment is classed as functional, Homo sapiens. The gist of the method:
(§1)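 Primary screen in a three-cell-line panel of MCF7 (breast), NCI-H460 (lung) and SF-268 (CNS), with each compound tested as one dose at 10⁻⁴ molar.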

Another experiment has as its system SF-268. The experiment in a line: In vitro anticancer activity against SF-268 (CNS) cell line. The experiment is classed as functional, Homo sapiens. The gist of the method:
as §1

In a further experiment the test system is NCI-H460. As to the kind of experiment: In vitro anticancer activity against lung NCI-H460 cell line. The experiment is classed as functional, Homo sapiens. The gist of the method: as §1
Another experiment relates to T47D. As to the kind of experiment: In vitro cytotoxic activity against breast T-47D cell line. The class given is functional. As to conditions: Homo sapiens.
In a further experiment the test system is MOLT-4. The experiment in a line: In vitro cytotoxic activity against MOLT-4 cell line. To be noted: Homo sapiens.
In the next experiment the test system is HL-60. The experiment in a line: In vitro cytotoxic activity against HL60 (TB) cell line. The class given is functional. To be noted: Homo sapiens.
The subject of a further experiment is CCRF-CEM. As to the kind of experiment: In vitro cytotoxic activity against leukemia CCRF-CEM cell line. To be noted: Homo sapiens. The experiment is classed as functional.
The test system of the next experiment is SNB-19. As to the kind of experiment: In vitro cytotoxic activity against central nervous system (CNS) SNB-19 cell line. The experiment is classed as functional. To be noted: Homo sapiens.
Another experiment concerns SR. The experiment in a line: In vitro cytotoxic activity against SR cell line. The class given is functional. To be noted: Homo sapiens.

With `COc1cc2c(cc1OCCCN1C(=O)c3cccc4cccc(c34)C1=O)N=C[C@@H]1C/C(=C\C(=O)NCCCN3C(=O)c4cccc5cccc(c45)C3=O)CN1C2=O`, the Activity in the experiment on MCF7 is on record as 86%; in the experiment on SF-268 it was 97%; with NCI-H460, 102%.

As for `COc1cc2c(cc1OCc1ccccc1)N=C[C@@H]1C/C(=C\C(=O)NCCCN3C(=O)c4cccc5cccc(c45)C3=O)CN1C2=O`, the values for the Activity in the experiment with MCF7, in the experiment with SF-268 and with NCI-H460 were 0%, 1% and 0%, respectively. Besides, the GI50 (in general, the concentration that inhibits growth by half) with T47D was 34 nM; in the experiment on MOLT-4, 55 nM; in the experiment on HL-60, 91 nM; in the experiment with CCRF-CEM, 62 nM; with SNB-19, 80 nM; in the experiment with SR, < 10 nM.

In the case of `COc1cc2c(cc1OCc1ccccc1)N=C[C@@H]1C/C(=C\C(=O)NCCN3C(=O)c4cccc5cccc(c45)C3=O)CN1C2=O`, the Activity in the experiment on MCF7 came to 89%; in the experiment on SF-268, 95%; with NCI-H460, 101%.
